Laboratory results published in PMC3652433 (MedChemComm, 2013).

Experiments:
hMOR = hMOR (Homo sapiens, UniProt P35372); assay type: cell-based; settings: hMOR-CHO cells with Gqi5; data not shown
CCR5 [1] = target: CCR5 (Homo sapiens, UniProt P51681); test: Ca2+ flux assay in Gqi5 transfected CCR5-MOLT-4 cells; assay type: cell-based; settings: for Potency decrease in RANTES induced Ca2+ flux inhibition compared to maraviroc: relative to maraviroc
HIV-1SF162 = assay type: cell-based; settings: human astrocytes
How it was run: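 Human astrocytes infected with R5 HIV-1SF162; infection assessed by a luciferase-based read-out of relative Tat protein expression at 18 h post-infection. Dose–response was run per compound first. Fixed levels: test compound 100 nM, CCR5 antagonist reference 100 nM, opioid antagonist reference 1.5 μM. Values are […] ± SEM of three independent experiments; statistics vs uninfected control cells.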

astroglial cells = test: Viability of astroglial cells, dual fluorescence labeling with AOPI; assay type: cell-based, human; settings: 100 nM, data not shown
CCR5 [2] = target: CCR5 (Macaca mulatta, UniProt P61813); test: CCR5 competitive radioligand binding assay; parameters: species or system rhesus macaque; settings: relative to maraviroc
[3] = 100 nM, R5 HIV-1SF162, 18 h post-infection

Sequence of CCR5 (Homo sapiens, UniProt P51681) (P51681 whole entry): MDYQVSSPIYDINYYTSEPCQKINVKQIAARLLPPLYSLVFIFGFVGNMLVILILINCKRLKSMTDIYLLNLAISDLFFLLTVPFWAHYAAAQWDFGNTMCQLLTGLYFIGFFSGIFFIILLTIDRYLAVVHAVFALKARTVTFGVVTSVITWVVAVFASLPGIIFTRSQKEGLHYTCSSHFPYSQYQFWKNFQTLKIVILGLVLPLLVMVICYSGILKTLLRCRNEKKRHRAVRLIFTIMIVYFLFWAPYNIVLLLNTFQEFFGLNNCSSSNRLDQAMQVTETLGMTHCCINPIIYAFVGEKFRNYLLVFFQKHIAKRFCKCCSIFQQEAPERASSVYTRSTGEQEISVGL
Sequence of hMOR (P35372 whole entry): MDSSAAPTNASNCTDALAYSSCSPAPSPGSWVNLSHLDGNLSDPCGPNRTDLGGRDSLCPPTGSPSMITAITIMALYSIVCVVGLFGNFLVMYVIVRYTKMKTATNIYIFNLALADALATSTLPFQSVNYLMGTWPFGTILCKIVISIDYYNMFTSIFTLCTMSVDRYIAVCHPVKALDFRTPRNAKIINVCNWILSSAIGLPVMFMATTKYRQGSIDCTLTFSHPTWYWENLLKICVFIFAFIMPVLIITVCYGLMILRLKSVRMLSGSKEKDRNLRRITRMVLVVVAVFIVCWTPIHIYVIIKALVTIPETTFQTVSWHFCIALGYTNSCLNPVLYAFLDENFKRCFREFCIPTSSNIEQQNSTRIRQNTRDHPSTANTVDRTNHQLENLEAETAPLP

Compound | MOR agonism in Ca2+ mobilization assay (hMOR) | Potency decrease in RANTES induced Ca2+ flux inhibition compared to maraviroc (CCR5 [1]) | Effect on viral entry / Tat expression (HIV-1SF162; [3]) | other results
Cc1nnc(C(C)C)n1C1CC2CCC(C1)N2CC[C@H](NC(=O)C1CCC(F)(F)CC1)c1ccc(NC(=O)COCC(=O)NCCCCCCCNC(=O)COCC(=O)N[C@@H]2CC[C@@]3(O)[C@H]4Cc5ccc(O)c6c5[C@@]3(CCN4CC3CC3)[C@H]2O6)cc1 (some centres unmarked) [compound 1] | No agonism was observed | approximately 60 fold | significantly effective in inhibiting viral entry | CCR5 agonism in Ca2+ assay (CCR5 [1]; CCR5-MOLT-4 cells with Gqi5, data not shown): no CCR5 agonism was detected; Decrease in Tat expression compared to maraviroc alone (HIV-1SF162; 100 nM, vs maraviroc 100 nM): at least a two-fold decrease in Tat expression; Effect on viability of astroglial cells (astroglial cells): did not affect the viability of astroglial cells
CNC(=O)COCC(=O)NCCCCCCCNC(=O)COCC(=O)N[C@@H]1CC[C@@]2(O)[C@H]3Cc4ccc(O)c5c4[C@@]2(CCN3CC2CC2)[C@H]1O5 [compound 2] | No agonism was observed |  |  | 
CNC(=O)COCC(=O)NCCCCCCCNC(=O)COCC(=O)Nc1ccc([C@H](CCN2C3CCC2CC(n2c(C)nnc2C(C)C)C3)NC(=O)C2CCC(F)(F)CC2)cc1 (some centres unmarked) [compound 3] |  | ~300 fold |  | 
Cc1nnc(C(C)C)n1C1CC2CCC(C1)N2CC[C@H](NC(=O)C1CCC(F)(F)CC1)c1ccc(N)cc1 (some centres unmarked) [compound 4] |  |  |  | Decrease in CCR5 binding affinity compared to maraviroc (CCR5 [2]): approximately 65 fold
O=C1CC[C@@]2(O)[C@H]3Cc4ccc(O)c5c4[C@@]2(CCN3CC2CC2)[C@H]1O5 [naltrexone, reference compound] |  |  |  | Effect on Tat production (HIV-1SF162; 1.5 μM, R5 HIV-1SF162, 18 h post-infection): did not show significant effect on Tat production
maraviroc [reference compound] |  |  | considerably inhibited viral entry | 
